Data: publication PMC11847724 (Neoplasia (New York, N.Y.), 2025)
Where two headings read alike, the source gives them in different places.

Assays:
[1] = all tested species ref 9; cited from earlier work
rats = settings: highest dose administered; cited from earlier work
ALK = settings: preclinical studies ref 9, 10; cited from earlier work
[2] = test system: participants with advanced or metastatic solid tumors; type: in vivo, human
Summary of the method: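 Open-label, first-in-human 3 + 3 escalation in adults with recurrent, locally advanced or metastatic solid tumors lacking standard therapy. Test compound was given orally once daily from 25 up to 700 mg/day (modified Fibonacci steps) in 28-day cycles for 6 to 8 cycles, with no intrapatient escalation. The safety population was everyone dosed at least once. AEs were coded by MedDRA and graded by NCI CTCAE v4.03. DLT was assessed in cycle 1, and MTD was the highest dose with DLT in under one-third of a cohort.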

CNC(=O)c1ccccc1Nc1nc(Nc2ccc3c(c2OC)CCC[C@H](N2CCN(CCO)CC2)C3)ncc1Cl [ESK-440]
oral bioavailability [1]: acceptable | highest non-severely toxic dose (HNSTD) (rats): 30 mg/kg | potency (ALK): low nanomolar | AE: Cough ([2]; 25 mg/day (n = 3)): 1 (33) Number (%) of participants | AE: Decreased appetite ([2]; 25 mg/day (n = 3)): 0 Number (%) of participants | AE: Diarrhea ([2]; 25 mg/day (n = 3)): 1 (33) Number (%) of participants | AE: Edema peripheral ([2]; 25 mg/day (n = 3)): 0 Number (%) of participants | AE: Fatigue ([2]; 25 mg/day (n = 3)): 0 Number (%) of participants | AE: Nausea ([2]; 25 mg/day (n = 3)): 1 (33) Number (%) of participants | AE: Pyrexia ([2]; 25 mg/day (n = 3)): 0 Number (%) of participants | AE: Vomiting ([2]; 25 mg/day (n = 3)): 0 Number (%) of participants | Any AE ([2]; 25 mg/day (n = 3)): 3 (100) Number (%) of participants | Deaths ([2]; 25 mg/day (n = 3)): 1 (33) Number (%) of participants | Grade 3-5 AE ([2]; 25 mg/day (n = 3)): 3 (100) Number (%) of participants | Other serious AEs ([2]; 25 mg/day (n = 3)): 2 (67) Number (%) of participants | Treatment-related AE ([2]; 25 mg/day (n = 3)): 1 (33) Number (%) of participants | Withdrawn from treatment due to AE ([2]; 25 mg/day (n = 3)): 1 (33) Number (%) of participants | AE: Cough ([2]; 50 mg/day (n = 3)): 0 Number (%) of participants | AE: Decreased appetite ([2]; 50 mg/day (n = 3)): 0 Number (%) of participants | AE: Diarrhea ([2]; 50 mg/day (n = 3)): 0 Number (%) of participants | AE: Edema peripheral ([2]; 50 mg/day (n = 3)): 0 Number (%) of participants | AE: Fatigue ([2]; 50 mg/day (n = 3)): 1 (33) Number (%) of participants | AE: Nausea ([2]; 50 mg/day (n = 3)): 1 (33) Number (%) of participants | AE: Pyrexia ([2]; 50 mg/day (n = 3)): 1 (33) Number (%) of participants | AE: Vomiting ([2]; 50 mg/day (n = 3)): 0 Number (%) of participants | Any AE ([2]; 50 mg/day (n = 3)): 2 (67) Number (%) of participants | Deaths ([2]; 50 mg/day (n = 3)): 0 Number (%) of participants | Grade 3-5 AE ([2]; 50 mg/day (n = 3)): 1 (33) Number (%) of participants | Other serious AEs ([2]; 50 mg/day (n = 3)): 1 (33) Number (%) of participants | Treatment-related AE ([2]; 50 mg/day (n = 3)): 1 (33) Number (%) of participants | Withdrawn from treatment due to AE ([2]; 50 mg/day (n = 3)): 0 Number (%) of participants | AE: Cough ([2]; 100 mg/day (n = 4)): 0 Number (%) of participants | AE: Decreased appetite ([2]; 100 mg/day (n = 4)): 0 Number (%) of participants | AE: Diarrhea ([2]; 100 mg/day (n = 4)): 0 Number (%) of participants | AE: Edema peripheral ([2]; 100 mg/day (n = 4)): 1 (25) Number (%) of participants | AE: Fatigue ([2]; 100 mg/day (n = 4)): 3 (75) Number (%) of participants | AE: Nausea ([2]; 100 mg/day (n = 4)): 0 Number (%) of participants | AE: Pyrexia ([2]; 100 mg/day (n = 4)): 1 (25) Number (%) of participants | AE: Vomiting ([2]; 100 mg/day (n = 4)): 0 Number (%) of participants | Any AE ([2]; 100 mg/day (n = 4)): 4 (100) Number (%) of participants | Deaths ([2]; 100 mg/day (n = 4)): 1 (25) Number (%) of participants | Grade 3-5 AE ([2]; 100 mg/day (n = 4)): 2 (50) Number (%) of participants | Other serious AEs ([2]; 100 mg/day (n = 4)): 2 (50) Number (%) of participants | Treatment-related AE ([2]; 100 mg/day (n = 4)): 2 (50) Number (%) of participants | Withdrawn from treatment due to AE ([2]; 100 mg/day (n = 4)): 1 (25) Number (%) of participants | AE: Cough ([2]; 150 mg/day (n = 3)): 1 (33) Number (%) of participants | AE: Decreased appetite ([2]; 150 mg/day (n = 3)): 1 (33) Number (%) of participants | AE: Diarrhea ([2]; 150 mg/day (n = 3)): 1 (33) Number (%) of participants | AE: Edema peripheral ([2]; 150 mg/day (n = 3)): 1 (33) Number (%) of participants | AE: Fatigue ([2]; 150 mg/day (n = 3)): 2 (67) Number (%) of participants | AE: Nausea ([2]; 150 mg/day (n = 3)): 0 Number (%) of participants | AE: Pyrexia ([2]; 150 mg/day (n = 3)): 1 (33) Number (%) of participants | AE: Vomiting ([2]; 150 mg/day (n = 3)): 0 Number (%) of participants | Any AE ([2]; 150 mg/day (n = 3)): 3 (100) Number (%) of participants | Deaths ([2]; 150 mg/day (n = 3)): 0 Number (%) of participants | Grade 3-5 AE ([2]; 150 mg/day (n = 3)): 1 (33) Number (%) of participants | Other serious AEs ([2]; 150 mg/day (n = 3)): 1 (33) Number (%) of participants | Treatment-related AE ([2]; 150 mg/day (n = 3)): 3 (100) Number (%) of participants | Withdrawn from treatment due to AE ([2]; 150 mg/day (n = 3)): 0 Number (%) of participants | AE: Cough ([2]; 250 mg/day (n = 4)): 1 (25) Number (%) of participants | AE: Decreased appetite ([2]; 250 mg/day (n = 4)): 2 (50) Number (%) of participants | AE: Diarrhea ([2]; 250 mg/day (n = 4)): 2 (50) Number (%) of participants | AE: Edema peripheral ([2]; 250 mg/day (n = 4)): 2 (50) Number (%) of participants | AE: Fatigue ([2]; 250 mg/day (n = 4)): 3 (75) Number (%) of participants | AE: Nausea ([2]; 250 mg/day (n = 4)): 3 (75) Number (%) of participants | AE: Pyrexia ([2]; 250 mg/day (n = 4)): 0 Number (%) of participants | AE: Vomiting ([2]; 250 mg/day (n = 4)): 3 (75) Number (%) of participants | Any AE ([2]; 250 mg/day (n = 4)): 4 (100) Number (%) of participants | Deaths ([2]; 250 mg/day (n = 4)): 1 (25) Number (%) of participants | Grade 3-5 AE ([2]; 250 mg/day (n = 4)): 1 (25) Number (%) of participants | Other serious AEs ([2]; 250 mg/day (n = 4)): 1 (25) Number (%) of participants | Treatment-related AE ([2]; 250 mg/day (n = 4)): 4 (100) Number (%) of participants | Withdrawn from treatment due to AE ([2]; 250 mg/day (n = 4)): 0 Number (%) of participants | AE: Cough ([2]; 350 mg/day (n = 4)): 1 (25) Number (%) of participants | AE: Decreased appetite ([2]; 350 mg/day (n = 4)): 2 (50) Number (%) of participants | AE: Diarrhea ([2]; 350 mg/day (n = 4)): 1 (25) Number (%) of participants
